Among the data in ChEMBL document CHEMBL1149148, “Synthesis and structure-activity relationships of novel 7-substituted 1,4-dihydro-4-oxo-1-(2-thiazolyl)-1,8-naphthyridine-3-carboxylic acids as antitumor agents. Part 2” (J Med Chem, 2004) are T/C, solubility and IC50 values, retold here.

Data set [1] concerns Mus musculus. In words: Ratio of median survival time of treated mice (T) to that of median survival time of controls (C) in mice infected with p388 cells (in vivo) at a dose of 0.78 mg/kg. The class given is functional. The method in brief: (§1)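 BDF1 mice implanted ip with 0.1 mL diluted ascites fluid carrying 10⁶ P388 leukemia cells. Dosing ip on days 1 and 5 after implantation. Test compounds were suspended in 0.4% CMC, and reference drugs were dissolved and diluted in distilled water. Seven mice per group. T/C (%) = median survival time of treated group / median survival time of control group × 100.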

Data set [2] concerns Mus musculus. In words: Ratio of median survival time of treated mice (T) to that of median survival time of controls (C) in mice infected with p388 cells (in vivo) at a dose of 6.25 mg/kg. The class given is functional. In short, it runs like this:
as §1

Data set [3] deals with Mus musculus. Description: Ratio of median survival time of treated mice (T) to that of median survival time of controls (C) in mice infected with p388 cells (in vivo) at a dose of 1.56 mg/kg. The class given is functional. The method in brief: as §1
Data set [4] deals with Mus musculus. Description: Ratio of median survival time of treated mice (T) to that of median survival time of controls (C) in mice infected with p388 cells (in vivo) at a dose of 12.5 mg/kg. In kind it is functional. The method in brief:
as §1

The test system of data set [5] is Mus musculus. In words: Ratio of median survival time of treated mice (T) to that of median survival time of controls (C) in mice infected with p388 cells (in vivo) at a dose of 3.13 mg/kg. The class given is functional. In short, it runs like this: as §1
A short description of data set [6]: Solubility at pH 7.2. In kind it is physicochemical. The note with it: buffer. The method in brief:
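Water solubility measured in pH 7.2 phosphate buffer, reported in mg/mL.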

Data set [7] deals with Mus musculus. In words: Ratio of median survival time of treated mice (T) to that of median survival time of controls (C) in mice infected with p388 cells (in vivo) at a dose of 25 mg/kg. The class given is functional. In short, it runs like this:
as §1

Data set [8] relates to P388. In words: Cytotoxic activity against murine P388 leukemia cells. The class given is functional, cell-based. The note with it: Mus musculus.
In data set [9] the test system is Mus musculus. Description: Ratio of median survival time of treated mice (T) to that of median survival time of controls (C) in mice infected with p388 cells (in vivo) at a dose of 50 mg/kg. The class given is functional. In short, it runs like this:
as §1

Converted amounts (≈) assume the structure as drawn.

In the case of `CN[C@@H]1CN(c2ccc3c(=O)c(C(=O)O)cn(-c4nccs4)c3n2)C[C@H]1OC.Cl`, the T/C is 125% in data set [1]; 188% in data set [2]; 125% in [3]; 238% in data set [4]; 163% in data set [5]; 300% in data set [7]. This compound also came in with a solubility in data set [6] of 19800 µg/mL. In data set [8], this compound displayed an IC50 of 0.021 µg/mL.
For the compound `Cl.Nc1cc2c(=O)c(C(=O)O)cn(-c3nccs3)c2nc1N1CCC(N)C1` (stereo unspecified), in [8], half-maximal inhibition (IC50) was put at 1.01 µg/mL.
Compound `O=C(O)c1cn(-c2nccs2)c2nc(-c3ccccc3)ccc2c1=O` came in with an IC50 in [8] of 6.33 µg/mL (≈ 18.1 µM).
Turning to `CN[C@H]1CN(c2ccc3c(=O)c(C(=O)O)cn(-c4nccs4)c3n2)C[C@@H]1OC.Cl` [listing 1 of 2 here], the T/C in data set [1] was 150%; in data set [2], 225%; in data set [9] it was above 375%; in [4], 250%; in data set [5] it was 200%; in [7] it was 300%. Further, in data set [6], the solubility turned out to be 20100 µg/mL. Also, the half-maximal inhibitory concentration (IC50) in data set [8] worked out at 0.01 µg/mL.
In turn, `Cc1cc(-c2ccc3c(=O)c(C(=O)O)cn(-c4nccs4)c3n2)cc(C)n1` gave an IC50 in [8] of 7.37 µg/mL (≈ 19.5 µM).
Turning to `C[C@H]1CN(c2ccc3c(=O)c(C(=O)O)cn(-c4nccs4)c3n2)C[C@@H]1N.Cl`, the results for the T/C in data set [9], in data set [4] and in data set [5] were 288%, 200% and 175%, respectively. In data set [6], this compound showed a solubility of 17 µg/mL. In data set [8], this compound yielded an IC50 of 0.0096 µg/mL.
`Cl.O=C(O)c1cn(-c2nccs2)c2nc(N3CCCC3)ccc2c1=O` came in with a half-maximal inhibitory concentration (IC50) in data set [8] of 0.066 µg/mL.
The same measure, in the same setting: the result for `C#Cc1ccc2c(=O)c(C(=O)O)cn(-c3nccs3)c2n1` reads 2.3 µg/mL (≈ 7.74 µM).
As for `CN[C@H]1CN(c2ccc3c(=O)c(C(=O)O)cn(-c4nccs4)c3n2)C[C@@H]1C.Cl`, the T/C in data set [9] was found to be 75%; in [4] it was 288%; in data set [5], 188%. The concentration in solution in data set [6] (solubility) was 6.2 µg/mL. The same compound returned a half-inhibitory concentration (IC50) in data set [8] of 0.012 µg/mL.
`Cl.Nc1cc(N2CCC(N)C2)nc2c1c(=O)c(C(=O)O)cn2-c1nccs1` (stereo unspecified) registered an IC50 in data set [8] of 0.0081 µg/mL.
Still for that read-out and setting: the result for `Cl.O=C(O)c1cn(-c2nccs2)c2nc(N3CCc4ccccc4C3)ccc2c1=O` reads above 10 µg/mL; that for `Cl.NC1CCN(c2cc(Cl)c3c(=O)c(C(=O)O)cn(-c4nccs4)c3n2)C1` (stereo unspecified), 0.049 µg/mL; that for `CN[C@H]1CN(c2ccc3c(=O)c(C(=O)O)cn(-c4nccs4)c3n2)C[C@H]1OC.Cl`, 0.02 µg/mL.
Consider `CO[C@H]1CN(c2ccc3c(=O)c(C(=O)O)cn(-c4nccs4)c3n2)C[C@@H]1N.Cl`, for which the T/C is recorded as 338% in data set [9], 238% in [4] and 163% in data set [5]. This compound showed a solubility in data set [6] of 47 µg/mL. The same compound displayed an IC50 in [8] of 0.018 µg/mL.
In the same order, the values of `Cl.NC1CCN(c2ccc3c(=O)c(C(=O)O)cn(-c4nccs4)c3n2)C1` (stereo unspecified) are 125%, 275%, 188%, 6.9 µg/mL and 0.01 µg/mL.
On to `CC1CC(N)CN1c1ccc2c(=O)c(C(=O)O)cn(-c3nccs3)c2n1.Cl` (stereo unspecified), for which 0.11 µg/mL corresponded to half-maximal inhibition in [8] (IC50).
In turn, `Cl.N[C@H]1CN(c2ccc3c(=O)c(C(=O)O)cn(-c4nccs4)c3n2)C[C@@H]1CCl` gave a half-maximal inhibitory concentration (IC50) in data set [8] of 0.024 µg/mL.
On the same count and under the same terms, the result for `C[C@H]1CN(c2ccc3c(=O)c(C(=O)O)cn(-c4nccs4)c3n2)C[C@]1(C)N.Cl` reads 0.02 µg/mL; that for `Cl.O=C(O)c1cn(-c2nccs2)c2nc(N3C[C@@H]4CCCN[C@@H]4C3)ccc2c1=O`, 0.017 µg/mL; that for `CNC1CCCN(c2ccc3c(=O)c(C(=O)O)cn(-c4nccs4)c3n2)C1.Cl` (stereo unspecified), 0.52 µg/mL.
Still for that read-out and setting: the result for `Cl.NC1CCN(c2nc3c(cc2Cl)c(=O)c(C(=O)O)cn3-c2nccs2)C1` (stereo unspecified) reads 0.227 µg/mL.
For the compound `CNC1CCN(c2ccc3c(=O)c(C(=O)O)cn(-c4nccs4)c3n2)C1.Cl` (stereo unspecified), the T/C is listed as above 375% in data set [9], 300% in data set [4] and 200% in data set [5]. Further, in data set [6], the solubility was 8 µg/mL. The same compound yielded an IC50 in data set [8] of 0.01 µg/mL.
The corresponding values for `CNC1(C)CCN(c2ccc3c(=O)c(C(=O)O)cn(-c4nccs4)c3n2)C1.Cl` (stereo unspecified) are 113%, 225%, 163%, 7.2 µg/mL and 0.018 µg/mL.
Turning to `CN[C@H]1CN(c2ccc3c(=O)c(C(=O)O)cn(-c4nccs4)c3n2)C[C@@H]1OC.Cl` [listing 2 of 2 here], the T/C is listed as 150% in data set [1]; 275% in data set [2]; 188% in data set [3]; above 375% in data set [4]; 225% in data set [5]; above 375% in data set [7]. For the same compound, in [6], the solubility is 23700 µg/mL. In data set [8], this compound gave an IC50 of 0.0075 µg/mL.
On to `COc1cccc2c1C(=O)c1c(O)c3c(c(O)c1C2=O)C[C@@](O)(C(=O)CO)C[C@@H]3O[C@H]1C[C@H](N)[C@H](O)[C@H](C)O1` [DOXORUBICIN], for which the T/C is recorded as 173% in data set [1], 293% in data set [2], 228% in data set [3] and 235% in data set [5].
`COc1ccccc1N1CCN(c2ccc3c(=O)c(C(=O)O)cn(-c4nccs4)c3n2)CC1.Cl` gave an IC50 in [8] above 1 µg/mL.
For `CC1(N)CCN(c2ccc3c(=O)c(C(=O)O)cn(-c4nccs4)c3n2)C1.Cl` (stereo unspecified), the T/C in data set [9] came to 138%; in [4], 213%; in [5] it was 150%. The concentration in solution in [6] (solubility) was 3.8 µg/mL. Besides, in data set [8], the midpoint of inhibition, the IC50, lay at 0.019 µg/mL.
Compound `C[C@H]1[C@H](N)CCN1c1ccc2c(=O)c(C(=O)O)cn(-c3nccs3)c2n1.Cl` yielded an IC50 in data set [8] of 0.094 µg/mL.
`O=C(O)c1cn(-c2nccs2)c2nc(-c3cc[nH]n3)ccc2c1=O` displayed an IC50 in [8] of 4.34 µg/mL (≈ 12.8 µM).
The same measure, in the same setting: the result for `Cl.O=C(O)c1cn(-c2nccs2)c2nc(N3CCOCC3)ccc2c1=O` reads 0.12 µg/mL; that for `Cl.NC1CCN(c2cc(C(F)(F)F)c3c(=O)c(C(=O)O)cn(-c4nccs4)c3n2)C1` (stereo unspecified), 0.098 µg/mL.
Still for that read-out and setting: to `Cl.O=C(O)c1cn(-c2nccs2)c2nc(N3CCNCC3)ccc2c1=O` belongs 0.057 µg/mL.
Still for that read-out and setting: to `Cl.NC1CCN(c2nc3c(cc2[N+](=O)[O-])c(=O)c(C(=O)O)cn3-c2nccs2)C1` (stereo unspecified) belongs 2.29 µg/mL; to `CN[C@@H]1CN(c2ccc3c(=O)c(C(=O)O)cn(-c4nccs4)c3n2)[C@H]1C.Cl`, 0.041 µg/mL.
In the case of CISPLATIN, the T/C amounted to 154% in data set [1], 290% in data set [2], 186% in [3] and 239% in [5].
Consider `C=Cc1ccc2c(=O)c(C(=O)O)cn(-c3nccs3)c2n1`, for which the 50% inhibitory concentration (IC50) in data set [8] is above 1 µg/mL.
`C[C@@H]1CN(c2ccc3c(=O)c(C(=O)O)cn(-c4nccs4)c3n2)C[C@H](C)N1.Cl`: the IC50 in [8] is 0.081 µg/mL.
The same measure, in the same setting: to `CN[C@H]1CN(c2ccc3c(=O)c(C(=O)O)cn(-c4nccs4)c3n2)C[C@@H]1SC.Cl` belongs 0.02 µg/mL; to `Cl.NC1CCN(c2nc3c(cc2O)c(=O)c(C(=O)O)cn3-c2nccs2)C1` (stereo unspecified), 4.31 µg/mL; to `CCN[C@H]1CN(c2ccc3c(=O)c(C(=O)O)cn(-c4nccs4)c3n2)C[C@@H]1OC.Cl`, 0.025 µg/mL.
The same measure, in the same setting: the result for `CNC1CN(c2ccc3c(=O)c(C(=O)O)cn(-c4nccs4)c3n2)C1.Cl` reads 0.024 µg/mL.
